Measurements reported in ChEMBL document CHEMBL1133924, “Inhibitors of bacterial enoyl acyl carrier protein reductase (FabI): 2,9-disubstituted 1,2,3,4-tetrahydropyrido[3,4-b]indoles as potential antibacterial agents” (Bioorg Med Chem Lett, 2001).
pIC50: −log10 of the molar value. In brackets after ≈: the same amount, converted by molar mass.

What was measured:
[1] = biological target: T1, Enoyl-[acyl-carrier-protein] reductase [NADH] FabI (Escherichia coli K-12, UniProt P0AEK4); assay: Antibacterial activity against Escherichia coli Enoyl-[acyl-carrier-protein] reductase was determined
T1 sequence (P0AEK4 whole entry): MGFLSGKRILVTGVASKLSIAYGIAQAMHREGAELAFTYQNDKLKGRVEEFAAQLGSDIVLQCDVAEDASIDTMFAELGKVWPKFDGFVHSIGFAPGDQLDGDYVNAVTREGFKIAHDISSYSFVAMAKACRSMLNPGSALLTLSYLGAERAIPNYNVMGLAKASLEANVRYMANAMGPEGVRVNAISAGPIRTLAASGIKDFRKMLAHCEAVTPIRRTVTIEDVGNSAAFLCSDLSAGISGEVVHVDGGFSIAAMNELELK

[2] = biological target: T1, Enoyl-[acyl-carrier-protein] reductase [NADH] FabI; assay: Antibacterial activity against Escherichia coli FabI
[3] = test system: Moraxella catarrhalis; assay: In vitro antibacterial activity against Moraxella catarrhalis 1502 FabI
Summary of the method: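 Broth microdilution MIC in cation-adjusted Mueller–Hinton broth. Compounds were dissolved in DMSO, diluted 1:10 in water, then serially diluted. Each well received about 1×10⁶ cfu/mL inoculum. Plates were incubated at 35 °C in ambient air for 18–24 h.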

[4] = biological target: T2, Enoyl-[acyl-carrier-protein] reductase [NADPH] FabI (Staphylococcus aureus, UniProt Q6GI75); assay: Antibacterial activity against Staphylococcus aureus FabI
T2 sequence (Q6GI75 whole entry): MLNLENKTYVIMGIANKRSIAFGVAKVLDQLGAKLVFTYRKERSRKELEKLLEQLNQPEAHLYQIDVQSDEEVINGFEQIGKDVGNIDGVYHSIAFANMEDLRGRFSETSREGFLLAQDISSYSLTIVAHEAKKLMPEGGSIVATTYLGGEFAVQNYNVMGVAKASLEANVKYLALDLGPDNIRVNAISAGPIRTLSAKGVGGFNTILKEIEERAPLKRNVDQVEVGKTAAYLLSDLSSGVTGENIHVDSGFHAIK

[5] = test system: Staphylococcus aureus; assay: In vitro antibacterial activity against Staphylococcus aureus FabI
[6] = test system: Escherichia coli; assay: In vitro antibacterial activity against Escherichia coli FabI

Work on `O=C(c1ccc(O)cc1)N1CCc2c([nH]c3ccccc23)C1` yielded a pIC50 [1] of 4.74.
`O=C(c1ccc(Cl)cc1O)N1CCc2c(n(Cc3ccc(O)cc3)c3ccccc23)C1` gave a pIC50 [2] of 5.21, an MIC [3] of 2 µg/mL (≈ 4.62 µM) and a pIC50 [4] of 6.80. The MIC [5] was 1 µg/mL (≈ 2.31 µM) and the MIC [6] was > 64 µg/mL.
In the case of `O=C(c1ccc(O)cc1)N1CCc2c(c3ccccc3n2Cc2ccc(O)cc2)C1`, the pIC50 [4] was 4.49.
For `Cc1cc(O)c(C)c(O)c1C(=O)N1CCc2c(n(Cc3ccc(O)cc3)c3ccccc23)C1`, the pIC50 [2] was < 4.30 and the pIC50 [4] was < 4.30.
In the case of `O=C(c1cc(Cl)cc(Cl)c1O)N1CCc2c(n(Cc3ccc(O)cc3)c3ccccc23)C1`, the pIC50 [2] was 5.00 and the pIC50 [4] was 5.74.
Work on `COC(=O)CCCCn1c2c(c3ccccc31)CCN(C(=O)c1ccc(O)cc1)C2` yielded a pIC50 [1] of 4.57.
Work on `O=C(c1ccc(Cl)cc1Cl)N1CCc2c(n(Cc3ccc(O)cc3)c3ccccc23)C1` yielded a pIC50 [2] of 4.45 and a pIC50 [4] of 5.74.
For `O=C(O)c1ccc(Cn2c3c(c4ccccc42)CCN(C(=O)c2ccc(O)cc2)C3)cc1`, the pIC50 [2] was < 4.30 and the pIC50 [4] was 5.06.
Work on `COC(=O)Cn1c2c(c3ccccc31)CCN(C(=O)c1ccc(O)cc1)C2` yielded a pIC50 [1] of 4.46.
Compound `O=C(c1ccc(O)cc1)N1CCc2c([nH]c3ccccc23)C1c1ccc(O)cc1` (configuration not stated) has a pIC50 [4] of 4.55.
`Nc1ccc(C(=O)N2CCc3c(n(Cc4ccc(O)cc4)c4ccccc34)C2)cc1` gave a pIC50 [2] of 5.40 and a pIC50 [4] of 6.00.
For `Cn1c2c(c3ccccc31)CCN(C(=O)c1ccc(O)cc1)C2`, the pIC50 [1] was 4.96.
For `O=C(c1ccccc1)N1CCc2c(n(Cc3ccc(O)cc3)c3ccccc23)C1`, the pIC50 [2] was 5.57 and the pIC50 [4] was 6.31.
`Cc1ccc(C(=O)N2CCc3c(n(Cc4ccc(O)cc4)c4ccccc34)C2)cc1` was tested, and the pIC50 [2] was 5.28, the MIC [3] was > 64 µg/mL and the pIC50 [4] was 6.62. The MIC [5] was 0.5 µg/mL (≈ 1.26 µM) and the MIC [6] was > 64 µg/mL.
`COC(=O)c1ccc(C(=O)N2CCc3c(n(Cc4ccc(O)cc4)c4ccccc34)C2)cc1` was tested, and the pIC50 [2] was < 4.30 and the pIC50 [4] was 5.70.
With `CCCCc1ccc(C(=O)N2CCc3c(n(Cc4ccc(O)cc4)c4ccccc34)C2)cc1` the pIC50 [2] was < 4.30 and the pIC50 [4] was 6.29.
Work on `O=C(c1ccc(O)cc1)N1CCc2c(n(Cc3ccccc3)c3ccccc23)C1` yielded a pIC50 [1] of 4.57.
Compound `Nc1ccc(Cn2c3c(c4ccccc42)CCN(C(=O)c2ccc(O)cc2)C3)cc1` has a pIC50 [2] of 4.67 and a pIC50 [4] of 6.17.
In the case of `O=C(c1cccc(O)c1)N1CCc2c(n(Cc3ccc(O)cc3)c3ccccc23)C1`, the pIC50 [2] was < 4.30 and the pIC50 [4] was 5.47.
With `Cc1ccc(C(=O)N2CCc3c(n(Cc4ccc(O)cc4)c4ccccc34)C2)c(O)c1` the pIC50 [2] was 5.09, the MIC [3] was 4 µg/mL (≈ 9.7 µM) and the pIC50 [4] was 6.92. For the same compound, the MIC [5] was 1 µg/mL (≈ 2.42 µM) and the MIC [6] was > 64 µg/mL.
With `Cc1cc(C(=O)N2CCc3c(n(Cc4ccc(O)cc4)c4ccccc34)C2)cc(C)c1O` the pIC50 [2] was 4.64 and the pIC50 [4] was 5.54.
`Cc1cc(C(=O)N2CCc3c(n(Cc4ccc(O)cc4)c4ccccc34)C2)ccc1O` gave a pIC50 [2] of 5.36, an MIC [3] of 8 µg/mL (≈ 19.4 µM) and a pIC50 [4] of 6.74. For the same compound, the MIC [5] was 1 µg/mL (≈ 2.42 µM) and the MIC [6] was > 64 µg/mL.
`O=C(c1ccc(O)cc1)N1CCc2c(n(Cc3cccc(O)c3)c3ccccc23)C1` gave a pIC50 [1] of 5.06.
With `O=C(c1ccccc1O)N1CCc2c(n(Cc3ccc(O)cc3)c3ccccc23)C1` the pIC50 [2] was 5.37, the MIC [3] was 8 µg/mL (≈ 20.1 µM) and the pIC50 [4] was 6.14. The MIC [5] was 4 µg/mL (≈ 10 µM) and the MIC [6] was > 64 µg/mL.
`COc1ccc(C(=O)N2CCc3c(n(Cc4ccc(O)cc4)c4ccccc34)C2)cc1` gave a pIC50 [2] of 4.45 and a pIC50 [4] of 6.43.
`O=C(c1ccc(Cl)cc1)N1CCc2c(n(Cc3ccc(O)cc3)c3ccccc23)C1` was tested, and the pIC50 [2] was 4.77, the MIC [3] was > 64 µg/mL and the pIC50 [4] was 6.74. The MIC [5] was 4 µg/mL (≈ 9.59 µM) and the MIC [6] was > 64 µg/mL.
`O=C(c1ccc(O)cc1)N1CCc2c(n(Cc3ccc(O)cc3)c3ccccc23)C1` gave a pIC50 [2] of 5.38, an MIC [3] of 8 µg/mL (≈ 20.1 µM) and a pIC50 [4] of 6.96. The MIC [5] was 0.5 µg/mL (≈ 1.25 µM) and the MIC [6] was > 64 µg/mL.
Work on `CNc1ccc(C(=O)N2CCc3c(n(Cc4ccc(O)cc4)c4ccccc34)C2)cc1` yielded a pIC50 [2] of 4.41 and a pIC50 [4] of 5.68.
In the case of `O=C(c1ccc(O)c(Cl)c1)N1CCc2c(n(Cc3ccc(O)cc3)c3ccccc23)C1`, the pIC50 [2] was 5.47, the MIC [3] was 4 µg/mL (≈ 9.24 µM) and the pIC50 [4] was 6.80. For the same compound, the MIC [5] was 1 µg/mL (≈ 2.31 µM) and the MIC [6] was > 64 µg/mL.
Work on `CS(=O)(=O)c1ccc(Cn2c3c(c4ccccc42)CCN(C(=O)c2ccc(O)cc2)C3)cc1` yielded a pIC50 [2] of 5.35 and a pIC50 [4] of 6.48.
`O=C(c1ccc(O)cc1)N1CCc2c(n(Cc3ccc(F)cc3)c3ccccc23)C1` was tested, and the pIC50 [2] was 5.38 and the pIC50 [4] was 6.60.
In the case of `Oc1cc(Cl)ccc1Oc1ccc(Cl)cc1Cl`, the MIC [3] was 0.06 µg/mL (≈ 0.207 µM), the MIC [5] was 0.03 µg/mL (≈ 0.104 µM) and the MIC [6] was 4 µg/mL (≈ 13.8 µM).
`CN(Cc1cc2ccccc2n1Cc1ccc(O)cc1)C(=O)c1ccc(O)cc1` gave a pIC50 [4] of 6.00.
